Laboratory results: ChEMBL document CHEMBL4004837, “Synthesis and Characterization of Urofuranoic Acids: In Vivo Metabolism of 2-(2-Carboxyethyl)-4-methyl-5-propylfuran-3-carboxylic Acid (CMPF) and Effects on in Vitro Insulin Secretion” (J Med Chem, 2017)

Columns and labels:
[1] = system: Hepatocyte; assay: Cytotoxicity against mouse primary hepatocytes assessed as fold change in capase3/7 activity by Caspase-Glo 3/7 assay relative to DMSO; assay type: cell-based
[2] = system: HEK293; assay: Cytotoxicity against HEK293 cells assessed as fold change in capase3/7 activity by Caspase-Glo 3/7 assay relative to DMSO; assay type: cell-based; conditions: human
[3] = biological target: CYP2C9 (Homo sapiens, UniProt P11712); assay: Inhibition of human microsomal CYP2C9 at 10 uM after 10 mins by single quad LC/MS analysis; assay type: ADME; conditions: microsomes
CYP2C9, sequence (P11712 whole entry): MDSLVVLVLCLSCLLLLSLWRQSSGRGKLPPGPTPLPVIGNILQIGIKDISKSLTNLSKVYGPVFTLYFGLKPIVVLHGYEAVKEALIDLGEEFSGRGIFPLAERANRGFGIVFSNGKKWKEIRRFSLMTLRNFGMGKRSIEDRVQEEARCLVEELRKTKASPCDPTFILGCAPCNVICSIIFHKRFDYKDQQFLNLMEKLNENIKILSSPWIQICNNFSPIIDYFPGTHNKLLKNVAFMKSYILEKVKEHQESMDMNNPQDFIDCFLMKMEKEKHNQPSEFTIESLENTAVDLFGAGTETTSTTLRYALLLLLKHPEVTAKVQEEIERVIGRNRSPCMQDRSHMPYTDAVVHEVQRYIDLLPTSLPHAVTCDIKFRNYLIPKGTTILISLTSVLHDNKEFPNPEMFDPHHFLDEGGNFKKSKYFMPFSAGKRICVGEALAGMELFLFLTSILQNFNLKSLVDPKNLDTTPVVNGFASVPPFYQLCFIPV

[4] = biological target: CYP2D6 (Homo sapiens, UniProt P10635); assay: Inhibition of human microsomal CYP2D6 at 10 uM after 3 mins by single quad LC/MS analysis; assay type: ADME; conditions: microsomes
CYP2D6, sequence (P10635 whole entry): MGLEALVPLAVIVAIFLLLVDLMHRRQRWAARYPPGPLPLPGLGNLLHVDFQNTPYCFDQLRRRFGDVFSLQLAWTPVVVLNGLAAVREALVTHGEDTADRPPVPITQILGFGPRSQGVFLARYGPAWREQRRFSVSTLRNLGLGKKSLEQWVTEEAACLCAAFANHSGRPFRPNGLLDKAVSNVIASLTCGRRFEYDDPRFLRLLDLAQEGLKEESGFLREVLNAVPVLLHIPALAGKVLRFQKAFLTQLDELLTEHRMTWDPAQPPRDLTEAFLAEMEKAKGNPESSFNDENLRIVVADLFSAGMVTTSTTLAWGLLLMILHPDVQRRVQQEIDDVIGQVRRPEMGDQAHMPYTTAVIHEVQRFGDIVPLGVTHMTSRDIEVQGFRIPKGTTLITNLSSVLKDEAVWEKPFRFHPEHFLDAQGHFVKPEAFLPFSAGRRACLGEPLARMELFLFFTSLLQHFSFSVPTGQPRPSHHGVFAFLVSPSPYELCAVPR

[5] = biological target: CYP3A4 (Homo sapiens, UniProt P08684); assay: Inhibition of human microsomal CYP3A4 at 10 uM after 3 mins by single quad LC/MS analysis; assay type: ADME; conditions: microsomes
CYP3A4, sequence (P08684 whole entry): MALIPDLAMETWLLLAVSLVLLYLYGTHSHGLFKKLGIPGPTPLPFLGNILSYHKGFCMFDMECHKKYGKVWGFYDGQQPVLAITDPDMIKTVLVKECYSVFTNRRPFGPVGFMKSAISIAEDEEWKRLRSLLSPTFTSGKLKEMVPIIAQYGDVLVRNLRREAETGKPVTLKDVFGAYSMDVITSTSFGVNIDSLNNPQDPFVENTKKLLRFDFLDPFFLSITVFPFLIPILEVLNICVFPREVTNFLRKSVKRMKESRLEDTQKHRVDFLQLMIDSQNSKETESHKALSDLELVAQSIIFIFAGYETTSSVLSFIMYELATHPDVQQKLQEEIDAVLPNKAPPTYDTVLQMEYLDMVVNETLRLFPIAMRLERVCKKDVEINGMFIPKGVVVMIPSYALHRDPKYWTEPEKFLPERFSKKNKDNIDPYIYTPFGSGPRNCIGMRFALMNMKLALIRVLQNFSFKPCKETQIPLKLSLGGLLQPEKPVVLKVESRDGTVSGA

[6] = Suppression of high glucose stimulated insulin secretion in mouse pancreatic islets at 200 uM treated for 24 hrs followed by glucose stimulation for 20 mins by HTRF assay relative to control; assay type: ADME, cell-based; conditions: pancreatic islet
In short: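 Mouse islet screening assay in high-glucose (20 mM) medium with compounds at 200 µM. Insulin secretion is expressed as fold change relative to vehicle. Mean of n = 4 experiments with SEM; significance by Student's t-test, p ≤ 0.05.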

[7] = Suppression of glucose stimulated insulin secretion in mouse pancreatic islet at 200 uM incubated for 24 hrs followed by glucose stimulation for 20 mins by HTRF assay relative to control
[8] = Drug metabolism in human microsomes at 4 uM after 30 mins by single quad LC/MS analysis; assay type: ADME, Microsome; conditions: read-out: Drug metabolism
[9] = Drug metabolism in mouse microsomes at 4 uM after 30 mins by single quad LC/MS analysis; assay type: ADME, Microsome; conditions: read-out: Drug metabolism
[10] = Effect on insulin content in glucose-stimulated mouse pancreatic islet at 200 uM incubated for 24 hrs followed by glucose stimulation for 20 mins by HTRF assay; assay type: ADME, cell-based
In short: (§1)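 Mouse islets treated with compounds at 200 µM. Insulin secretion was then measured under low- and high-glucose GSIS conditions and under KCl stimulation, and intracellular insulin content was measured. Mean of n = 4-5 experiments with SEM.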

[11] = Suppression of glucose-stimulated insulin secretion in mouse pancreatic islet at 200 uM incubated for 24 hrs followed by glucose stimulation for 20 mins by HTRF assay; assay type: ADME, cell-based; in short: as §1
[12] = Effect on insulin content in KCl-stimulated mouse pancreatic islet at 200 uM incubated for 24 hrs followed by KCl stimulation for 20 mins by HTRF assay; assay type: ADME, cell-based; in short: as §1
[13] = Suppression of KCl-stimulated insulin secretion in mouse pancreatic islet at 200 uM incubated for 24 hrs followed by KCl stimulation for 20 mins by HTRF assay; assay type: ADME, cell-based; in short: as §1
[14] = Passive permeability in MDCK cells; assay type: ADME, cell-based, Canis lupus familiaris; conditions: dog

SMILES	fold change (FC) [1]	fold change (FC) [2]	inhibition at 10 min, 10 µM [3] [%]	inhibition at 0.05 h, 10 µM [4] [%]	inhibition at 0.05 h, 10 µM [5] [%]	Activity [6]	Activity [7]	metabolised at 0.5 h, 4 µM [8] [%]	metabolised at 0.5 h, 4 µM [9] [%]	Activity [10]	Activity [11]	Activity [12]	Activity [13]	permeability [14]
CCCc1oc(CCC(C)=O)c(C(C)=O)c1C	0.3	0.9	0	0	21	–	–	–	–	–	–	–	–	–
CCC(=O)c1oc(CCC(=O)OC)c(C(=O)OC)c1C	1.5	1 to 1.1	–	–	–	–	–	–	–	–	–	–	–	–
Cc1oc(CCC(=O)O)c(C(=O)O)c1C	2	0.8 to 1	–	–	–	–	–	–	–	–	–	–	–	–
COC(=O)CCc1oc2c(c1C(=O)OC)CCCC2	0.4	1 to 1.1	2	20	48	Toxic	Toxic	16	76	–	–	–	–	–
CCCCCc1oc(CCC(=O)OC)c(C(=O)OC)c1C	1 to 1.2	1 to 1.2	27	28	59	Non-Toxic	Non-Toxic	49	60	–	–	–	–	–
CCc1oc(CCC(=O)OC)c(C(=O)OC)c1CC	0.9 to 1	0.9 to 1	–	–	–	Toxic	–	–	–	Toxic	Toxic	Toxic	Toxic	–
CCCCCc1oc(CCC(=O)O)c(C(=O)O)c1C	1.2 to 1.5	1	9	3	3	Toxic	Toxic	5	7	–	–	–	–	–
CCC[C@H]1C[C@H](C(=O)O)[C@@H](CCC(=O)O)O1	2	1 to 1.2	–	–	–	–	–	–	–	–	–	–	–	–
CCCc1oc(CCCO)c(C(=O)OC)c1C	0.6	1 to 1.1	0	0	0	–	–	100	100	–	–	–	–	–
CCCC1(O)OC(O)(CCC(=O)OC)C(C(=O)OC)=C1C (centres undefined)	0.3	0.9 to 1	–	–	–	Non-Toxic	Non-Toxic	–	–	–	–	–	–	–
CCC[C@H]1C[C@H](C(=O)OC)[C@@H](CCC(=O)OC)O1	1.3	1 to 1.1	–	–	–	–	–	–	–	–	–	–	–	–
CCCc1oc(CCC(=O)O)cc1C	0.7	0.9 to 1	9	0	3	–	–	0	20	–	–	–	–	–
CCC(=O)c1oc(CCC(=O)O)c(C(=O)O)c1C	1.1	1 to 1.1	10	11	3	–	–	–	–	–	–	–	–	–
CCCc1oc(CCC(=O)O)c(C(=O)O)c1CCC	1.6 to 1.8	1	0	0	0	Toxic	–	3	7	–	–	–	–	–
CCCc1oc(CCC)c(C(=O)O)c1C	1.4	1 to 2	18	5	13	–	–	21	51	–	–	–	–	–
COC(=O)CCc1oc(C)c(C)c1C(=O)OC	0.8	1 to 1.1	3	12	22	–	–	0	16	–	–	–	–	–
CCc1oc(CCC(=O)O)c(C(=O)O)c1CC	1.1	1	17	3	0	Non-Toxic	–	0	21	–	–	–	–	Impermeable
Cc1c(CCOCc2ccccc2)oc(CCC(=O)O)c1C(=O)O	1.4	1.1	–	–	–	–	–	–	–	–	–	–	–	–
CCCC1(O)OC(O)(CCC(=O)O)C(C(=O)O)=C1C (centres undefined)	0.9	1 to 1.1	–	–	–	Non-Toxic	Non-Toxic	–	–	Non-Toxic	Non-Toxic	Non-Toxic	Non-Toxic	–
CCCc1oc(C(=O)O)c(C)c1C	2.2	1 to 1.2	0	0	0	–	–	20	0	–	–	–	–	–
CCCc1oc(CCC(=O)OC)c(C(=O)OC)c1CCC	0.8 to 0.9	1 to 1.1	–	–	–	–	–	–	–	–	–	–	–	–
CCCc1oc(CCCO)c(C(=O)O)c1C	0.6	1	3	2	2	Non-Toxic	Non-Toxic	10	9	–	–	–	–	–
